Screening results: PubChem BioAssay, Sanford-Burnham Center for Chemical Genomics
Most compounds without a hit are left out; they make up all but 3.1% or so of the library.
Apaf-1 inh = blocks human Apaf-1 apoptosome activity | O14727 | reconstituted apoptosome caspase-3 activity, DEVD-Rh110 fluorescence | inhibition, % at 20 µM | 330,000 tested, 0.71% active; active means inhibition of at least 40% at 20 µM;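 further: plate controls were DMSO wells for no effect and DEVD-CHO caspase inhibitor wells for full effect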
Target sequence (O14727 whole entry, looked up): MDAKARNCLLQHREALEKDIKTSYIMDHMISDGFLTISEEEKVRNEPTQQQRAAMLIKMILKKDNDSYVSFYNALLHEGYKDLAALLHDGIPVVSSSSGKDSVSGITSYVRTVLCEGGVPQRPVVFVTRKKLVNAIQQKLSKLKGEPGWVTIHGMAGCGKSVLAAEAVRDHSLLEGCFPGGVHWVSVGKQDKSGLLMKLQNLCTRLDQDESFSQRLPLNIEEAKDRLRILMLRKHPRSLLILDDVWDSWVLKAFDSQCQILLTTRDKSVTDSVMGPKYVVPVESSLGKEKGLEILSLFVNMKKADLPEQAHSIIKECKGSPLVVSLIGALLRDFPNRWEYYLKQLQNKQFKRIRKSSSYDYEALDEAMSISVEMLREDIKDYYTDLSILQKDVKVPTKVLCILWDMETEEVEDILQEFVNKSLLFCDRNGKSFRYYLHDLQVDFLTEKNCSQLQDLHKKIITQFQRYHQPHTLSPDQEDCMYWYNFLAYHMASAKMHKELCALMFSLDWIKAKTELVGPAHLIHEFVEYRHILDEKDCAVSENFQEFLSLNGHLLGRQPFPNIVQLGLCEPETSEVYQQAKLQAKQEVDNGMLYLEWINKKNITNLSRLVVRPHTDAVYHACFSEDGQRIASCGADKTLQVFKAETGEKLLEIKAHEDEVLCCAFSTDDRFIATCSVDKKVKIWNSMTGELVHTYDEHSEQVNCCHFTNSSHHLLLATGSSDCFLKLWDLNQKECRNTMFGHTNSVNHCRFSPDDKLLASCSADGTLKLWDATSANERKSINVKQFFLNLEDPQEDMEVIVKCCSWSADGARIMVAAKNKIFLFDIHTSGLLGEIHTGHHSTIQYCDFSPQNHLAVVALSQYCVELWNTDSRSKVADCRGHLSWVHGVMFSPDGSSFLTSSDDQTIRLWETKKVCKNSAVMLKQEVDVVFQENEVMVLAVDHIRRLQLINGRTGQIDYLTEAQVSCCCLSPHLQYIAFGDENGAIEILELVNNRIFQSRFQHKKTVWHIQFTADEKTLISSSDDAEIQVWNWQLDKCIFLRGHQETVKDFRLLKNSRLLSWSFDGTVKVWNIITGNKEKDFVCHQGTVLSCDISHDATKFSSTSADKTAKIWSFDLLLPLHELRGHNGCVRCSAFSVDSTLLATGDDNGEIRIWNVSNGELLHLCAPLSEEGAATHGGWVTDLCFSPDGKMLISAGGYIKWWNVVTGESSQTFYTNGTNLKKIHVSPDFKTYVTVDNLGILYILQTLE
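Material: cell-free apoptosome with Apaf-1, procaspase-3 and caspase-9; Buffer or medium: Hepes pH 7.5 with detergent and BSA; Reagent: cytochrome c trigger plus (Z-DEVD)2-Rh110 caspase-3 substrate; Times: compound with Apaf-1, dATP, procaspase-3 30 min, then 50 min reaction, room temperature; Technique: Rh110 fluorescence intensity.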
SENP7 block = inhibitors of human SENP7 protease | Q9BQF6 | recombinant SENP7, Z-RLRGG-aminoluciferin luminescence, 40 min | inhibition, % at 5 µM | 330,000 tested, 1.5% active | AID 434973;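 active means inhibition above about 50% at the single test dose, limit read from the data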;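 further: plate controls were DMSO with enzyme for no effect and no enzyme buffer wells for full effect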
SENP8 block-1 = blocks the human protease SENP8; Q96LD8; purified SENP8, Z-RLRGG-aminoluciferin cleavage, luminescence; inhibition, % at 10 µM; 330,000 tested, 1.2% active; AID 2540; in the data active means inhibition above about 50%
SENP6 block = blocks the human protease SENP6; Q9GZR1; Recombinant SENP6 catalytic domain, aminoluciferin luminescence; inhibition, % at 10 µM; 330,000 tested, 1.8% active; AID 2599;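 active means inhibition above about 50% at the single tested dose, limit read from the data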;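 further: plate controls were DMSO wells with enzyme for no effect and DMSO wells lacking enzyme for full effect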
UBC13 inh = blocks human UBC13 polyubiquitin chain formation | AID 485273 | TR-FRET | P61088 | inhibition, % at 20 µM | 330,000 tested, 0.47% active; in the data active means inhibition above about 45%, passing the limit was not always enough
SENP8 block-2 = inhibitors of human SENP8 protease. Q96LD8. recombinant SENP8, Nedd8 substrate fluorescence. 360,000 tested, 0.64% active. AID 602440. inhibition, % at 20 µM; in the data active means inhibition mostly above about 40%, no sharp cut-off; inactive means mostly below about 27%
Numbers without * were called inactive; nt = no result shown.

SMILES	Apaf-1 inh	SENP7 block	SENP8 block-1	SENP6 block	UBC13 inh	SENP8 block-2
Nc1c(C(=O)NCc2ccco2)c2nc3ccccc3nc2n1CCc1ccc(F)cc1	78*	44	58*	67*	-17	-259
CS(=O)c1ccccc1-c1nc(-c2ccc(Cl)cc2)no1 (stereo not drawn)	11	-2	2	-5	4	10
Nc1ccn([C@@H]2O[C@H](C(=O)N3CCCN(Cc4ccccc4F)CC3)[C@@H](O)[C@H]2O)c(=O)n1	nt	nt	nt	nt	nt	19
COc1ccc(-c2csc(C)n2)cc1OC	5	-15	-15	1	-12	11
CCN(CCCNc1cc2c(c(N)c1S(=O)(=O)O)C(=O)c1ccccc1C2=O)c1ccccc1	nt	nt	nt	nt	nt	57*
COC1=C(c2ccccc2)C(=O)c2ccccc2C1=O	16	13	3	28	-45	92*
Nn1c(SCC(=O)N2CCCC2)nnc1-c1cccs1	nt	nt	nt	nt	nt	4
O=C(NNC(=O)c1ccc(-c2ccccc2)cc1)Nc1ccccc1F	5	6	2	2	5	3
C#CCOCCOCCOCCNc1nc(N2CCN(C(=O)[C@H]([C@@H](C)CC)n3cc([C@@H](N)CC(C)C)nn3)CC2)nc(N2CCN(C(=O)[C@H](Cc3cc4ccccc4[nH]3)n3cc([C@@H](N)C(C)CC)nn3)CC2)n1 (stereo partly drawn)	30	-5	14	-14	81*	nt
Cn1c(=NC(=O)c2ccccc2[N+](=O)[O-])sc2cc(S(C)(=O)=O)ccc21	-2	57*	-6	30	1	20
Cc1ccc(F)c(NC(=O)/C(C#N)=C(\O)c2ccc(C(C)(C)C)cc2)c1	20	5	53*	22	-9	13
CC1=Nc2cccc3cccc(c23)N1	13	13	4	14	-37	47*
O=C(N/N=C/c1ccc(-c2ccccc2Cl)o1)c1ccccc1	7	0	0	4	-6	-312
CC(C)(C)OC(=O)NCCc1nc(NC(=O)OCc2ccccc2)sc1C(=O)O	nt	nt	nt	nt	nt	6
CC(C)NC(=O)c1cc(-c2ccc(F)cc2OC(C)C)n[nH]1	nt	nt	nt	nt	nt	6
O=[N+]([O-])c1cc(-c2ccc(C(=S)N3CCOCC3)o2)ccc1Cl	35	-5	10	15	-53	-14
CN(C)c1ccc(Cc2ccc(N(C)C)cc2)cc1	nt	nt	nt	nt	nt	30*
COc1cc2c3c(n(C)c(=O)c2cc1OC)-c1cc2c(cc1C3=O)OCO2	nt	nt	nt	nt	nt	0
COC(=O)[C@@]12C[C@@H](CC(=O)N3CCC(c4ccccc4)CC3)C(=O)N(CCc3ccc(OC)c(OC)c3)C1=CCC(C)(C)C2	nt	nt	nt	nt	nt	14
COc1cccc(S(=O)(=O)N(C)C[C@H]2OCc3cnnn3CCCC(=O)N([C@@H](C)CO)C[C@H]2C)c1	nt	nt	nt	nt	nt	-6
CC1CCc2nc(NC(=O)Cc3cccs3)sc2C1 (stereo not drawn)	4	9	-4	21	10	19
CC(=O)N1CCc2c(sc(NC(=O)c3cccc(N4C(=O)CCC4=O)c3)c2C(N)=O)C1	57*	4	25	47	-13	-259
N/C(=N\OC(=O)c1cc(Cl)ccc1Cl)c1ccccn1	2	76*	65*	51*	3	11
CN(C)CCNC(=O)c1ccc(-c2cnn(C)c2)c2ccoc12	nt	nt	nt	nt	nt	-382
COC(=O)/C(N=Nc1cccc(C(F)(F)F)c1)=C(\C)O	7	3	-3	0	-6	49*
SMILES	Apaf-1 inh	SENP7 block	SENP8 block-1	SENP6 block	UBC13 inh	SENP8 block-2
Cc1ccc(C)c(CC(=O)N2CCCC(c3cc(C(=O)NCc4cccnc4)no3)C2)c1 (stereo not drawn)	nt	nt	nt	nt	nt	13
O=C(O)COc1ccc(-c2nccc(-c3ccccn3)n2)cc1	0	-4	-15	-36	7	3
O=C(c1ccc(S(=O)(=O)N2CCCCCC2)cc1)N1CCC(CN2C(=O)c3cccc4cccc(c34)C2=O)CC1	20	3	8	-7	46*	-322
CCCCCCCCN1CC(Cc2cc3ccccc3c3ccccc23)N(c2ccccc2)c2ccccc2C1=O (stereo not drawn)	nt	nt	nt	nt	nt	-316
Nc1ccc(N2CCN(c3ccc(Cl)c(Cl)c3)CC2)cc1	16	7	-9	4	0	41*
CCNC(=S)NS(=O)(=O)c1ccccc1	3	3	2	7	2	42*
COc1ccc(/C(C#N)=C/c2ccccn2)cc1	7	6	54*	64*	-1	-281
COc1ccc(C2=C(c3ccccc3)OC(OC)c3cc(F)ccc32)cn1 (stereo not drawn)	nt	nt	nt	nt	nt	4
N#Cc1cc(N)ccc1Sc1ccc(Cl)cc1	10	-6	-4	-1	11	-453
CCOc1ccc(NC(=O)Nc2cccc(C(=O)O)c2)cc1	2	99*	97*	99*	-11	-5
COc1cccc(C(O)c2ncc(-c3cccc(C(F)(F)F)c3)[nH]2)c1 (stereo not drawn)	nt	nt	nt	nt	nt	9
O=C(N=C1N=C2C=CC(Br)=CN2Cc2ccccc21)c1ccc([N+](=O)[O-])cc1[N+](=O)[O-]	-14	67*	56*	78*	-10	13
CCOc1ccc2c(c1)-c1c(ssc1=S)C(C)(C)N2C	22	-6	-5	-5	-10	47*
CCc1ccc(-n2c(=S)sc3c(=O)[nH]c(SCC(=O)NC4CCCCC4)nc32)cc1	nt	nt	nt	nt	nt	12
CC(C)Sc1ccc(C(=O)Nc2ccc(F)cc2F)cn1	-1	68*	56*	70*	7	10
C=CCn1c(O)c(N=NC(=S)Nc2cccc(C)c2)c2ccccc21	9	-3	-3	10	19	42*
CCSc1nnc(NC(=O)c2ccccn2)s1	1	60*	18	60*	-46	8
Cc1ccc(C(=O)N/N=C/c2ccc3c(c2)OCO3)o1	-5	59*	36	61*	-18	-125
Cc1ccc(F)c(C(=O)N2CCCC(C)(C(=O)NS(=O)(=O)C3CC3)C2)c1F (stereo not drawn)	nt	nt	nt	nt	nt	14
O=C(Nc1ccc(Cl)c(Cl)c1)Nc1nccs1	20	26	36	65*	12	29
CNC(C)C#Cc1ccc2oc3cc(C)c(C)cc3c(=O)c2c1 (stereo not drawn)	17	43	69*	84*	15	-94
COC(=O)CCC(=O)OC1(C)C(=O)C2=CN(C(CO)CO)C(c3ccc(OC)cc3)=CC2=C(Br)C1=O (stereo not drawn)	81*	13	16	44	-98	nt
Cc1ccccc1CNC(=O)c1ccc2nc([C@@H]3O[C@H](CO)[C@H](O)[C@H](O)[C@H]3O)[nH]c2c1	nt	nt	nt	nt	nt	7
CS/C(N)=N/N=C/c1ccc2c(c1)OCO2	-8	50*	20	25	-7	7
CCOC(=O)[C@]12CCCC=C1N(Cc1ccccc1)C(=O)[C@H](CC(=O)NCCCN1CCCC1=O)C2	nt	nt	nt	nt	nt	23
O=S(=O)(Nc1ccc(O)c2ccccc12)c1ccc(Br)cc1	57*	33	22	62*	-23	nt
